According to ChEMBL document CHEMBL3098047, “Design, synthesis and structure-activity relationships of substituted oxazole-benzamide antibacterial inhibitors of FtsZ” (Bioorg Med Chem Lett, 2014):
≈ marks a conversion by molar mass, not a printed value.

Columns and labels:
[1] = Kinetic solubility of the compound in PBS buffer at pH 7.4 after 24 hrs by turbidimetric method; assay type: physicochemical; details: read-out: Kinetic_solubility
Summary of the method: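 Turbidimetric: doubling dilutions in DMSO diluted twenty-fold into PBS pH 7.4, equilibrated 24 h at room temperature, absorbance read at 620 nm. Value is highest concentration with no measurable precipitate.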

Staphylococcus aureus [2] = assay: Antibacterial activity against Staphylococcus aureus ATCC 29213 by broth microdilution method; assay type: functional
Summary of the method: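 Broth microdilution MIC per CLSI guidelines against S. aureus ATCC 29213; MIC in µg/mL.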

[3] = molecular target: T1, Cell division protein FtsZ (Staphylococcus aureus) (UniProt P0A031); assay: Inhibition of Staphylococcus aureus ATCC 29213 FtsZ-mediated cell division phenotype
T1 sequence (whole entry): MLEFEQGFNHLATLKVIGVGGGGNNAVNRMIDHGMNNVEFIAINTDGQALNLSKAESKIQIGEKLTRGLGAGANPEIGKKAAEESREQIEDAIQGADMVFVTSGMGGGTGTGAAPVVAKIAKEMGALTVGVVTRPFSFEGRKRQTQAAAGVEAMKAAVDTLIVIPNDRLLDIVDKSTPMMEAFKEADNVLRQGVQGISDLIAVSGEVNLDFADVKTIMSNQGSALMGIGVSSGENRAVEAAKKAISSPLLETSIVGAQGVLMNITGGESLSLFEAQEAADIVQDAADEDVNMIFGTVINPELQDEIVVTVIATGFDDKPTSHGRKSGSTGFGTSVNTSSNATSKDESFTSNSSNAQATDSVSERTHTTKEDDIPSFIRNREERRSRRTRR
Summary of the method: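 S. aureus ATCC 29213 cell division inhibition assay run alongside MIC testing; value is the lowest concentration at which an inhibition of cell division phenotype was seen (µg/mL).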

Staphylococcus aureus [4] = assay: Antibacterial activity against Staphylococcus aureus harboring FtsZ G196A mutant by broth microdilution method; assay type: functional
Summary of the method: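 S. aureus ATCC 29213 derivative with G196A substitution in FtsZ; MIC by broth microdilution following CLSI guidelines; reported in µg/mL.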

[5] = Half life in Balb/c mouse at 3 mg/kg, iv by LC-MS/MS analysis; assay type: ADME, organism-based; design: dose 3 mg/kg, route intravenous; details: in vivo
[6] = Clearance in Balb/c mouse at 3 mg/kg, iv by LC-MS/MS analysis; assay type: ADME, organism-based; design: dose 3 mg/kg, route intravenous; details: in vivo
[7] = Volume of distribution in Balb/c mouse at 3 mg/kg, iv by LC-MS/MS analysis; assay type: ADME, organism-based; design: dose 3 mg/kg, route intravenous; details: in vivo
[8] = Initial plasma concentration in Balb/c mouse at 3 mg/kg, iv by LC-MS/MS analysis; assay type: ADME, organism-based; design: dose 3 mg/kg, route intravenous
[9] = AUC in Balb/c mouse at 3 mg/kg, iv by LC-MS/MS analysis; assay type: ADME, organism-based; design: dose 3 mg/kg, route intravenous; details: plasma
[10] = Metabolic stability in mouse plasma assessed as compound remaining at 10 uM after 24 hrs by LC-MS/MS analysis; assay type: ADME, cell-free; details: read-out: Stability
Summary of the method: (§1)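 Compound at 10 μM in PBS pH 7.4 or neat mouse plasma, 5% v/v DMSO final, incubated 24 h at 37 °C. Samples extracted with acetonitrile and centrifuged; supernatant analysed by LC-MS; reported as % remaining.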

[11] = Half life in CD-1 mouse hepatocytes at 10 uM by LC-MS/MS analysis; assay type: ADME, cell-based, Hepatocyte
Summary of the method: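 Cryopreserved CD-1 mouse hepatocytes (5×10^4 cells), compound 10 μM in duplicate, 0.5% v/v DMSO final; stopped with DMSO at seven time points up to 120 min. Acetonitrile extraction, centrifugation, LC-MS of supernatant; half-life in min.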

[12] = Half life in mouse microsomes at 10 uM by LC-MS/MS analysis; assay type: ADME, Microsome
Summary of the method: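 Mouse microsomes at 1 mg/mL protein, compound 10 μM, 0.1% v/v DMSO final; started with 1 mM NADPH, stopped with DMSO at 0, 10, 30, 60 min. Acetonitrile extraction, centrifugation, LC-MS of supernatant; half-life in min.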

[13] = Chemical stability of the compound in PBS buffer assessed as compound remaining at 10 uM at pH 7.4 after 24 hrs by LC-MS/MS analysis; assay type: physicochemical; details: read-out: Stability; summary of the method: as §1

Row | Structure (SMILES) | solubility kinetic at 24 h [1] | MIC (Staphylococcus aureus [2]) | MIC [3] | MIC (Staphylococcus aureus [4]) | also measured
1 | NC(=O)c1c(F)ccc(OC(COC(=O)NCCN2CCCC2)c2nc(-c3ccc(C(F)(F)F)cc3)c(Br)o2)c1F (racemic) | 400 µg/mL (≈ 618 µM) |  |  |  | 
2 | COc1ccc(-c2nc(COc3ccc(F)c(C(N)=O)c3F)oc2C2CC2)cc1 |  | 0.12 µg/mL (≈ 0.3 µM) | 0.12 µg/mL (≈ 0.3 µM) | > 64 µg/mL | 
3 | NC(=O)c1c(F)ccc(OC(COC(=O)N2CCNCC2)c2nc(-c3ccc(C(F)(F)F)cc3)c(Br)o2)c1F (racemic) | 200 µg/mL (≈ 323 µM) |  |  |  | 
4 | N#Cc1oc(COc2ccc(F)c(C(N)=O)c2F)nc1-c1ccc(C(F)(F)F)cc1 |  | 2 µg/mL (≈ 4.72 µM) | 4 µg/mL (≈ 9.45 µM) | > 64 µg/mL | 
5 | NC(=O)c1c(F)ccc(OCc2nc(-c3ccc(O)cc3)co2)c1F |  | 8 µg/mL (≈ 23.1 µM) | 8 µg/mL (≈ 23.1 µM) | > 64 µg/mL | 
6 | NC(=O)c1c(F)ccc(OC(COC(=O)NCC(=O)O)c2nc(-c3ccc(C(F)(F)F)cc3)c(Br)o2)c1F (racemic) | 800 µg/mL (≈ 1320 µM) |  |  |  | 
7 | NC(=O)c1c(F)ccc(OC(c2cccnc2)c2nc(-c3ccc(Cl)cc3)c(Br)o2)c1F (racemic) |  | 4 µg/mL (≈ 7.68 µM) | 4 µg/mL (≈ 7.68 µM) |  | 
8 | COc1ccc(-c2nc(COc3ccc(F)c(C(N)=O)c3F)oc2-c2cncs2)cc1 |  | 2 µg/mL (≈ 4.51 µM) | 2 µg/mL (≈ 4.51 µM) |  | 
9 | NC(=O)c1c(F)ccc(OC(COC(=O)NCCc2c[nH]cn2)c2nc(-c3ccc(C(F)(F)F)cc3)c(Br)o2)c1F (racemic) | 100 µg/mL (≈ 155 µM) |  |  |  | 
10 | CC(Oc1ccc(F)c(C(N)=O)c1F)c1nc(-c2ccc(C(F)(F)F)cc2)c(Br)o1 (racemic) |  | 0.06 µg/mL (≈ 0.122 µM) | 0.06 µg/mL (≈ 0.122 µM) |  | half-life [5]: 1.05 h; clearance [6]: 22 mL/min/kg; Vd [7]: 2 L/kg; C0 [8]: 2000 ng/mL; AUC [9]: 2200 ng·h/mL
11 | NC(=O)c1c(F)ccc(OC(COP(=O)(O)O)c2nc(-c3ccc(C(F)(F)F)cc3)c(Br)o2)c1F (racemic) | > 800 µg/mL |  |  |  | 
12 | NC(=O)c1c(F)ccc(OCc2nc(-c3ccc(Cl)cc3)c(CO)o2)c1F |  | 8 µg/mL (≈ 20.3 µM) | 8 µg/mL (≈ 20.3 µM) | > 64 µg/mL | 
13 | CC(Oc1ccc(F)c(C(N)=O)c1F)c1nc(-c2ccc(OC(F)(F)F)cc2)c(Cl)o1 (racemic) |  | 0.12 µg/mL (≈ 0.259 µM) | 0.25 µg/mL (≈ 0.54 µM) |  | half-life [5]: 1.32 h; clearance [6]: 31 mL/min/kg; Vd [7]: 3.5 L/kg; C0 [8]: 2100 ng/mL; AUC [9]: 1600 ng·h/mL
14 | NC(=O)c1c(F)ccc(OCc2nc(-c3ccc(Cl)cc3)c(Br)o2)c1F |  | 0.06 µg/mL (≈ 0.135 µM) | 0.03 µg/mL (≈ 0.0676 µM) | 2 µg/mL (≈ 4.51 µM) | 
15 | COc1oc(COc2ccc(F)c(C(N)=O)c2F)nc1-c1ccc(Cl)cc1 |  | 0.5 µg/mL (≈ 1.27 µM) | 0.5 µg/mL (≈ 1.27 µM) |  | 
16 | NC(=O)c1c(F)ccc(OC(COC(=O)CCC(=O)O)c2nc(-c3ccc(C(F)(F)F)cc3)c(Br)o2)c1F (racemic) | 200 µg/mL (≈ 329 µM) |  |  |  | 
17 | CNCCNC(=O)OCC(Oc1ccc(F)c(C(N)=O)c1F)c1nc(-c2ccc(C(F)(F)F)cc2)c(Br)o1 (racemic) | 200 µg/mL (≈ 329 µM) |  |  |  | 
18 | NC(=O)c1c(F)ccc(OCc2nc(-c3ccc(Cl)cc3)c(N)o2)c1F |  | > 64 µg/mL | > 64 µg/mL | > 64 µg/mL | 
19 | NC(=O)c1c(F)ccc(OCc2nc(-c3ccc(Cl)cc3)co2)c1F |  | 4 µg/mL (≈ 11 µM) | 4 µg/mL (≈ 11 µM) | > 64 µg/mL | 
20 | NC(=O)c1c(F)ccc(OC(CC(O)CO)c2nc(-c3ccc(C(F)(F)F)cc3)c(Br)o2)c1F (racemic) | 100 µg/mL (≈ 181 µM) | 0.5 µg/mL (≈ 0.907 µM) | 0.5 µg/mL (≈ 0.907 µM) |  | 
21 | CC(Oc1ccc(F)c(C(N)=O)c1F)c1nc(-c2ccc(OC(F)(F)F)cc2)c(Br)o1 (racemic) |  | 0.12 µg/mL (≈ 0.237 µM) | 0.12 µg/mL (≈ 0.237 µM) |  | remaining at 24 h, 10 µM [10]: 104%; half-life [5]: 0.883 h; clearance [6]: 36 mL/min/kg; Vd [7]: 2.7 L/kg; C0 [8]: 2500 ng/mL; half-life at 10 µM [11]: 1.69 h; half-life at 10 µM [12]: > 2 h; remaining at 24 h, 10 µM [13]: 96%; AUC [9]: 1400 ng·h/mL
22 | NC(=O)c1c(F)ccc(OC(COC(=O)Nc2nnn[nH]2)c2nc(-c3ccc(C(F)(F)F)cc3)c(Br)o2)c1F (racemic) | 800 µg/mL (≈ 1290 µM) |  |  |  | 
23 | NC(=O)c1c(F)ccc(OCc2nc(-c3ccc(Cl)cc3)c([N+](=O)[O-])o2)c1F |  | > 64 µg/mL | > 64 µg/mL | > 64 µg/mL | 
